Screening results deposited in PubChem BioAssay by several laboratories.
CaV13 ICDI inh: Disruptors of the CACNA1D IQ motif to Ca2+-dependent inactivation inhibitor domain association, primary screening, Förster resonance energy transfer in intact living …. HEK cells, CFP/YFP FRET ICDI-IQ, plate reader, 10 min; percent FRET-ratio fall versus neutral wells. inhibition, % at 12.3 µM. 340,000 tested, 0.098% active. AID 743397;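 active = mean replicate inhibition of at least 30% and at least 1% of replicates passing that level; inconclusive = only one of the two criteria is met; inactive = neither criterion is met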;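 note: 0% = median of the neutral control wells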
LANA-H2A inh: blocks KSHV LANA binding to histone H2A/H2B; 320,000 tested, 0.6% active; cell-free LANA-H2A/H2B peptide, fluorescence polarization; inhibition, % (no concentration beside the values); Q9QR71; in the data active = inhibition mostly above about 10%, no sharp cut-off; inactive = mostly below about 6.7%
Target sequence (Q9QR71 whole entry, looked up): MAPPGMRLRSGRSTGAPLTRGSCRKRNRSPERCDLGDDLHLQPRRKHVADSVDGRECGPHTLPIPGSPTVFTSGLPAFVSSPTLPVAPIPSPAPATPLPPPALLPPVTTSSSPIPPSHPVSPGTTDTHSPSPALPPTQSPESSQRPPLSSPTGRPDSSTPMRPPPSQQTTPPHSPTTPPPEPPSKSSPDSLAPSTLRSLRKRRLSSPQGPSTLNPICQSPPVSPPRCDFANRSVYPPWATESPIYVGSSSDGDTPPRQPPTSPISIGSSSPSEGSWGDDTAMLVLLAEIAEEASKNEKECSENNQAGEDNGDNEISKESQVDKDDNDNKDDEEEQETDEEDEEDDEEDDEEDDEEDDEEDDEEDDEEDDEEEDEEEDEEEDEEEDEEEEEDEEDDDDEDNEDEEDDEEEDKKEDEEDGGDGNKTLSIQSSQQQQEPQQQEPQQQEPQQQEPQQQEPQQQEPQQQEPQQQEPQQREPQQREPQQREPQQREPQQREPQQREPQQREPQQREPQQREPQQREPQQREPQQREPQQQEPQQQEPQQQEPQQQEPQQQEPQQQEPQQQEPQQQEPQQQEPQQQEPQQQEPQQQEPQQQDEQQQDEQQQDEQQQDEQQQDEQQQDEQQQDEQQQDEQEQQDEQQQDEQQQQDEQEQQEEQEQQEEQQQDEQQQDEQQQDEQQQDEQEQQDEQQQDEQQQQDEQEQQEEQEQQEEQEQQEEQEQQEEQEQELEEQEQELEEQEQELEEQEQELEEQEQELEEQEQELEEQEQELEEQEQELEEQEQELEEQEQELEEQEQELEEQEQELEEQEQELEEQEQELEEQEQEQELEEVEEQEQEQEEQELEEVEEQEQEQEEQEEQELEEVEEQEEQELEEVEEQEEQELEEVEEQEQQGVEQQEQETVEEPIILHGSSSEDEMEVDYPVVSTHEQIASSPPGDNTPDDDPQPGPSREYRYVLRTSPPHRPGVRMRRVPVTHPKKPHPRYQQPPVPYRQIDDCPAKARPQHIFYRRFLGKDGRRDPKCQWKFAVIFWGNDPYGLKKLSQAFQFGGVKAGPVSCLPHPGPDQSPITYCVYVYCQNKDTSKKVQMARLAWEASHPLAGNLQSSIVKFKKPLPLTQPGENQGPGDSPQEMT
HDAC3 inh: inhibitors of human histone deacetylase 3; O15379; recombinant HDAC3, fluorogenic peptide/trypsin coupled, fluorescence; inhibition, % at 8.3 µM; 320,000 tested, 0.15% active; AID 2718; in the data active = inhibition above about 26%, passing the limit was not always enough; inconclusive = no clear call, values can overlap the other calls
Runt-SMMHC FRET: inhibitors of human RUNX1 Runt domain binding to CBFb-SMMHC. Cerulean-Runt/Venus-CBFb-SMMHC FRET ratio 530/480, 1 h. Q01196+Q13951. 220,000 tested, 0.74% active. inhibition, % at 20 µM;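 active = mean inhibition across duplicate retests at 20 µM reaching about 50%, limit read from the data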;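 note: 0% = DMSO wells and 100% = wells with excess untagged CBFb-SMMHC; inhibitors lower the FRET ratio by blocking Runt binding to CBFb-SMMHC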
Runt-CBFb FRET: inhibitors of human RUNX1 Runt domain binding to CBFb | Cerulean-Runt/Venus-CBFb FRET ratio 530/480, 1 h | inhibition, % at 20 µM | 220,000 tested, 0.46% active;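 active = inhibition over about 50% at 20 µM in the single-dose screen, limit read from the data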;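 note: 0% = DMSO wells and 100% = excess unlabeled CBFb competitor control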
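Doses: 20 µM compound in 1% DMSO | Material: Cerulean-labeled Runt domain protein | Amount: Each fluorescent fusion protein 100 nM | Schedule: Two 1 h room-temperature incubations shielded from light | Measured by: FRET fluorescence | Evaluation: Loss of energy transfer signal | Controls: Unlabeled CBFb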
RanGTP-Imp inh: inhibitors of RanGTP-importin-beta interaction, primary screen, biochemical, FRET, CFP-Ran, YFP-importin-beta, homogeneous. cell-free CFP-Ran/YFP-importin-beta FRET ratio. inhibition, % (no concentration beside the values). 300,000 tested, 1.1% active. AID 2216;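 active = more than half of the replicate wells show a fall in the fluorescence ratio signal beyond about 16%, limit read from the data, passing the limit was not always enough; inconclusive = exactly half of the replicate wells pass the set limit; inactive = fewer than half of replicates pass the limit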;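 note: 0% = DMSO wells and 100% = Ran loaded with GDP instead of GTP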
Starred values were filed as active, the others as inactive; ? = inconclusive; nt = not tested or not shown; + = active, no number. Compounds with a hit are over-represented: about 1.9% of the library has one in this group of screens.

SMILES	CaV13 ICDI inh	LANA-H2A inh	HDAC3 inh	Runt-SMMHC FRET	Runt-CBFb FRET	RanGTP-Imp inh
COC(=O)c1c(NC(=O)C2COc3ccccc3O2)sc2c1CCN(Cc1ccccc1)C2 (stereo not given)	-2.9	-1.5	-5.3	49.7	28.9	69.3*
Cc1cc(/C=N/NC(=O)Cn2c3ccccc3c(=O)c3ccccc32)c(C)n1-c1ccccc1	-3.6	-4.7	-2.7	23.5	nt	93.9*
N#CC1=C(N)Oc2cc(N)ccc2C1c1cccc(Br)c1 (stereo not given)	-2.2	7.0	2.0	nt	nt	54.9*
COc1ccc(S(=O)(=O)Cc2ccc(C(=O)N3CCN(Cc4ccccc4)CC3)o2)cc1	57.9*	3.5	4.8	4.7	3.1	1.0
O=C(Nc1ccccc1C(=O)N/N=C/c1ccco1)c1ccc(Cl)cc1	-5.2	+	6.6	-3.4	0.1	0.2
O=C(CN1CCN(Cc2cccc(Cl)c2)C1=O)NCc1cccs1	-4.0	-2.5	2.9	1.2	1.5	4.3
COc1cc(N2CCCC2)c(OC)cc1/C=C(/C#N)c1ccc(F)cc1	nt	-68.9*	-2.2	-91.6	-35.1	-83.0
O=c1ccc2cc(O)c(O)cc2o1	-1.7	-2.6	-30.2	72.6*	4.5	80.7*
O=C(O)c1cc(S(=O)(=O)NCC2COc3ccccc3O2)ccc1Cl (stereo not given)	-6.3	1.8	-2.7	nt	nt	nt
COC(=O)c1cc(S(=O)(=O)N2CCCCC2)ccc1N1CCOCC1	-5.6	-3.3	-5.5	nt	nt	1.6
O=c1c2ccccc2[nH]c2ccc(F)cc12	8.6	-6.4	-20.4	87.0*	3.4	115.6*
O=C(Nc1ccc(S(=O)(=O)N2CCCCC2c2cccnc2)cc1)c1c(F)cccc1F (stereo not given)	-0.5	6.2	3.9	-2.5	-0.2	2.8
COc1ccc(-c2[nH]nc3nc(N4CCN(C(=O)c5ccoc5)CC4)cc(C(F)(F)F)c23)cc1	-5.5	nt	nt	nt	nt	nt
Cc1cccc(-n2c(SCC(N)=O)nnc2-c2ccco2)c1	-0.4	1.1	-0.7	nt	nt	1.1
Cc1ccc(-c2cc(-c3ccccc3)c3c(N)c(S(C)(=O)=O)sc3n2)cc1	-1.7	6.5	-4.8	89.0*	39.6	-4.2
CCN1CCN(c2nc(N)c([N+](=O)[O-])c(Nc3ccc(C)cc3)n2)CC1	-3.1	18.7*	-3.0	-1.3	-3.3	2.2
COc1ccc(C2CC(c3cccs3)=NN2c2ccc(C=O)cc2)cc1 (stereo not given)	-55.4	-17.3	6.6	73.1*	4.0	-48.0
C=Cn1cc[n+](CC(=O)c2ccc(Br)s2)c1	-1.7	-2.9	4.0	nt	nt	7.0
O=C(N/N=C1\C/C(=N\NC(=O)c2ccncc2)c2ccccc21)c1ccncc1	-4.7	-0.5	2.1	-3.0	7.3	-2.6
Nc1cc(OC(=O)c2cccs2)nn1S(=O)(=O)c1ccccc1	-4.6	0.3	95.8*	-4.0	2.3	-1.5
Cc1ccc(-n2c(=O)cc(N3CCc4ccccc4C3)[nH]c2=O)cc1	nt	-0.2	6.2	1.5	2.4	40.1*
COc1cc(OC)cc(C(=O)Nc2cccc(C(C)=O)c2)c1	-7.2	2.2	4.3	-1.8	1.9	0.1
O=C(O)COc1ccc2c(c1)O/C(=C\c1ccco1)C2=O	-23.0	2.1	3.5	nt	nt	24.8*
CN1CCN(c2ccc(Cl)cc2NC(=O)c2ccc(=O)n(C)n2)CC1	-4.9	3.6	-4.2	4.5	-1.3	-1.8
Cc1[nH]c(C)c(S(=O)(=O)NCc2ccc(F)cc2)c1C(=O)N1CCCCC1	-4.7	-4.0	10.4	nt	nt	-0.8
SMILES	CaV13 ICDI inh	LANA-H2A inh	HDAC3 inh	Runt-SMMHC FRET	Runt-CBFb FRET	RanGTP-Imp inh
O=C(CP(=O)(c1ccccc1)c1ccccc1)N/N=C/c1cc(Br)cc(Br)c1O	-4.7	-1.6	1.2	59.6	30.6	21.0*
CN(C)CCNc1c2c(c(C#N)c3nc4ccccc4n13)CCCC2	-8.1	-2.1	-11.3	62.5*	20.8	-2.7
Cc1ccc(/C(O)=C/c2nc3cc(C)ccc3oc2=O)cc1	-2.5	26.2*	5.1	-13.7	11.7	0.0
CCCCN(C(=O)CC1CCCCC1)c1c(N)n(CC(C)C)c(=O)[nH]c1=O	-3.3	71.1*	4.0	nt	nt	nt
C(=N\Nc1nc2ccccc2[nH]1)/c1ccccc1	-2.9	2.3	4.9	nt	nt	-2.2
Cc1snc(SCC(=O)c2ccc([N+](=O)[O-])cc2)c1C#N	-4.4	nt	nt	60.5*	21.1	nt
CCN(CC)Cc1c(O)ccc2c(-c3ccccc3)cc(=O)oc12	-8.4	1.0	-5.2	-71.1	-18.0	1.1
CCN(CC)C(=O)c1cccc(NC(=O)C2=COCCO2)c1	-2.2	17.7*	4.1	nt	nt	nt
CCN(CC(=O)Nc1c(F)cccc1F)C(=O)c1cccnc1SC	-5.5	-10.3	0.0	nt	nt	0.7
CC(C)Oc1ccc(C(=O)Nc2ccc(NC(=O)c3ccco3)c(Cl)c2)cc1	-5.2	-1.7	4.5	2.4	nt	2.5
COc1cccc(/C=C2\Oc3cc(OCC(=O)N4CCCC4)ccc3C2=O)c1OC	-3.1	2.1	6.3	nt	nt	-3.4
CSc1ccc(Cn2c(C)c(C(=O)NCc3cccc(Cl)c3)sc2=O)cc1	42.0*	nt	nt	nt	nt	nt
COC(=O)c1c(NC(C)=O)sc2c1CCN(Cc1ccccc1)C2	-5.6	-1.0	-5.3	nt	nt	90.6*
CCCN(CCO)CCCc1ccccc1	-4.7	2.9	5.3	-6.3	-0.1	3.4
COc1ccc(-c2ccc(-c3noc(-c4ccccc4OC)n3)c(OC)n2)cc1	nt	-4.4	2.8	43.8	13.5	34.5*
CC(OC(=O)/C(C#N)=C/c1ccc(N(C)C)cc1)C(=O)N(C)c1ccccc1 (stereo not given)	6.8	-3.5	14.9	nt	nt	92.2*
CCS(=O)(=O)c1ccc(N)cc1	-4.8	1.3	-0.9	0.4	0.8	-0.3
COc1ccc(Cn2c(C)cc3c(c2=O)C(c2cccs2)C(C#N)=C(N)O3)cc1OC (stereo not given)	-3.4	-0.1	1.5	1.2	-3.5	-0.6
COc1ccc(CNC(=O)C2CCCN(c3nn4c(=O)cc(C)nc4s3)C2)cc1 (stereo not given)	-13.2	5.9	7.9	nt	nt	-0.9
Cc1ccc(-c2csc3ncnc(-n4cnc5ccccc54)c23)cc1	-14.8	-0.1	-8.7	-8.9	-0.7	3.0
C[C@H](NC(=O)c1nc[nH]c1C(=O)N[C@@H](Cc1ccccc1)C(=O)OCc1ccccc1)C(=O)OCc1ccccc1	15.1	-2.4	-3.3	nt	nt	0.0
O=S(=O)(Nc1nccs1)c1ccc(Br)cc1	-1.1	1.7	6.9	1.6	-1.6	-3.3
COC(=O)C(C)N1C(=O)S/C(=C\c2ccc(-c3ccc(C(=O)O)cc3C)o2)C1=O (stereo not given)	-4.6	-0.6	2.5	nt	nt	17.3*
Fc1ccccc1N1CCN(C(c2ccccn2)c2nnnn2C2CCCCC2)CC1 (stereo not given)	-5.2	12.1*	-3.6	0.1	-3.2	?
